# Results: publication PMC4066402 (Genes & Development, 2014)
# Substitutions are numbered along the chain they refer to.
# T1: Pce1 G276R (Schizosaccharomyces pombe, UniProt P40997, G276R)
# T1 sequence (P40997 1-402 G276R): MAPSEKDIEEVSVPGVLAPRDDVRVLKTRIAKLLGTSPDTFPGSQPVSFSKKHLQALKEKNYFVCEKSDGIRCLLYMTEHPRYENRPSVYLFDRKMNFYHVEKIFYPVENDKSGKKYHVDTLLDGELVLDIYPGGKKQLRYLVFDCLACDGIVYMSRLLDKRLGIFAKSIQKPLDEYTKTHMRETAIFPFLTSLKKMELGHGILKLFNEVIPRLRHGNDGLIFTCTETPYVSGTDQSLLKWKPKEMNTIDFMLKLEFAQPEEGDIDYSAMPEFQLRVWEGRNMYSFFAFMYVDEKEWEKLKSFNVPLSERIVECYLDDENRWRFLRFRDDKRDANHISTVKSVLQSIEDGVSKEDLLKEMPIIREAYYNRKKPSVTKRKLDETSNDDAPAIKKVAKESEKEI
# T2: Pce1 (Schizosaccharomyces pombe, UniProt P40997)
# T2 sequence (P40997 1-402): T1 sequence (P40997 1-402 G276R) with R276G
# T3: BODIPY-FL-N(Cys)-Spt5-(801–898) (S. pombe) (UniProt O13936)
# T3 sequence (O13936 801-898, looked up): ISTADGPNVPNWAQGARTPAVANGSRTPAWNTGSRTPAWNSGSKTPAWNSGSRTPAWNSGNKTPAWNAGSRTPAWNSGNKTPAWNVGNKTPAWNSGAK
# B1: BODIPY-FL-Spt5 CTD-(801–898): N(Cys)-Spt5-(801–898) labeled with BODIPY-FL at the N terminus via maleimide chemistry (protein, UniProt O13936 801-898, looked up, fragment)
# chain: T3 sequence (O13936 801-898, looked up)
# modifications: N-terminal Cys, BODIPY-FL label
# B2: Spt5-(801–898): purified recombinant Spt5-(801–898), composed of 10 nonamer repeats (protein, UniProt O13936 801-898, looked up, fragment)
# chain: T3 sequence (O13936 801-898, looked up)
# B3: Spt5 CTD composed of 10 nonamer repeats: Spt5 CTD composed of 10 nonamer repeats (protein, UniProt O13936 801-898, looked up, fragment)
# chain: T3 sequence (O13936 801-898, looked up)
# B4: Schizosaccharomyces pombe RNA guanylyltransferase (GTase) Pce1, wild type, as the covalent Pce1–GMP intermediate (enzyme)
# chain: SMAPSEKDIEEVSVPGVLAPRDDVRVLKTRIAKLLGTSPDTFPGSQPVSFSKKHLQALKEKNYFVCEKSDGIRCLLYMTEHPRYENRPSVYLFDRKMNFYHVEKIFYPVENDKSGKKYHVDTLLDGELVLDIYPGGKKQLRYLVFDCLACDGIVYMSRLLDKRLGIFAKSIQKPLDEYTKTHMRETAIFPFLTSLKKMELGHGILKLFNEVIPRLRHGNDGLIFTCTETPYVSGTDQSLLKWKPKEMNTIDFMLKLEFAQPEEGDIDYSAMPEFQLGVWEGRNMYSFFAFMYVDEKEWEKLKSFNVPLSERIVECYLDDENRWRFLRFRDDKRDANHISTVKSVLQSIEDGVSKEDLLKEMPIIREAYYNRKKPSVTKRKLDETSNDDAPAIKKVAKESEKEI
# modifications: Lys67 covalently guanylylated (lysyl-Nζ-GMP)
# B5: Pce1-G276R (enzyme)
# chain: B4 chain with G277R
# modifications: guanylylated in vitro (Pce1–GMP)
# Legend:
# Pce1 G276R = biological target: T1, Pce1 G276R; test: Fluorescence polarization binding of Spt5 CTD-; design: species or system S. pombe
# Outline: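 Tag-free Pce1–GMP (His6Smt3 fusion made in E. coli, Ulp1-cleaved, gel-filtered, then guanylylated with 1 mM GTP/5 mM MgCl2 for 30 min on ice) was titrated against BODIPY-FL-N(Cys)-Spt5-(801–898) in 20 mM Tris-HCl, 4 mM DTT. Incubation was 15 min on ice. Read-out was polarization at ex 485/em 538 nm. Kd came from single-site fits, using a receptor-depletion model where half-saturation approached the ligand concentration.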
# Pce1 [1] = biological target: T2, Pce1; test: Competition between labeled and unlabeled Spt5 CTD-; assay type: binding, S. pombe; details: 1 μM Pce1 preincubated with untagged Spt5 CTD-(801–898) 15 min on ice, then 0.3 μM BODIPY-FL-Spt5 CTD-(801–898); pH 8.0; three independent experiments ± SEM
# Pce1 [2] = details: His tag affinity chromatography assay; ref Pei and Shuman 2002; cited from earlier work
# [3] = biological target: T3, BODIPY-FL-N(Cys)-Spt5-(801–898) (S. pombe); test: fluorescence polarisation
molecule,measurement,setting,value
B1,decrement in binding affinity,Pce1 G276R; Pce1-G276R vs wild-type Pce1,24 fold
same,Kd,"Pce1 G276R; Pce1 G276R, 300 nM labeled ligand, pH 8.0, 50 mM NaCl, read at 23°C, triplicate",28.8 ± 4.3 µM
B2,Ki,Pce1 [1],0.61 ± 0.2 µM
B3,"Pce1 binding to Spt5 CTD, dependence on number of nonamer repeats",Pce1 [2],bound well
B4,Kd,[3],1.19 µM
B5,Kd,[3],28.8 µM
